Data from ChEMBL document CHEMBL1759850, “Design, synthesis, and biological evaluation of novel γ-carboline ketones as anticancer agents” (Eur J Med Chem, 2011).

Columns and labels:
A549 [1] = experiment: Cytotoxicity against human A549 cells after 48 hrs by MTT assay; format: functional, cell-based; settings: A549, 48 h
Outline: (§1)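 Cells were exposed to drug for 48 h, then given MTT in RPMI-1640 for a further 4 h at 37 °C. Formazan was dissolved in DMSO and absorbance read at 570 nm after 5 min. Each assay was run in triplicate in three independent experiments. IC50 (50% inhibition of viability) was computed by dose-effect analysis.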

[2] = Cytotoxicity against human SGC cells after 48 hrs by MTT assay; format: functional, cell-based; outline: as §1
HCT-116 = experiment: Cytotoxicity against human HCT116 cells after 48 hrs by MTT assay; format: functional, cell-based; settings: HCT-116, 48 h; outline: as §1
MCF7 = experiment: Cytotoxicity against human MCF7 cells after 48 hrs by MTT assay; format: functional, cell-based; settings: MCF7, 48 h; outline: as §1
K562 [3] = experiment: Cytotoxicity against human K562 cells after 48 hrs by MTT assay; format: functional, cell-based; settings: K562, 48 h; outline: as §1
K562 [4] = experiment: Cytotoxicity against human multidrug-resistant K562 cells after 48 hrs by MTT assay; format: functional, cell-based; settings: K562, 48 h; outline: as §1
Tubulin [5] = experiment: Inhibition of tubulin polymerization in human MCF7 cells by fluorometric analysis
Outline: (§2)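 Tubulin polymerization was run at 37 °C in 80 mM PIPES (pH 6.9) with 20% glycerol, 1 mM GTP, 2.0 mM MgCl2 and 0.5 mM EGTA. It was followed kinetically on a fluorescence plate reader.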

Tubulin [6] = experiment: Inhibition of tubulin polymerization in human K562 cells by fluorometric analysis; outline: as §2
A549 [7] = experiment: Cell cycle arrest in human A549 cells assessed as accumulation at G0/G1 phase at 2 uM after 48 hrs by flow cytometric analysis; format: functional
Outline: (§3)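 A549 cells in exponential growth were treated for 48 h, washed twice in PBS and fixed in 75% ethanol. They were then incubated for 0.5 h at 37 °C and stained with propidium iodide for 15 min. DNA content was read on a FACSCalibur flow cytometer.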

A549 [8] = experiment: Cell cycle arrest in human A549 cells assessed as accumulation at G2/M phase at 2 uM after 48 hrs by flow cytometric analysis; format: functional; outline: as §3
A549 [9] = experiment: Cell cycle arrest in human A549 cells assessed as accumulation at S phase at 2 uM after 48 hrs by flow cytometric analysis; format: functional; outline: as §3

SMILES	IC50 (A549 [1]) [µM]	IC50 [2] [µM]	IC50 (HCT-116) [µM]	IC50 (MCF7) [µM]	IC50 (K562 [3]) [µM]	IC50 (K562 [4]) [µM]	IC50 (Tubulin [5]) [µM]	IC50 (Tubulin [6]) [µM]	Activity (A549 [7]) [%]	Activity (A549 [8]) [%]	Activity (A549 [9]) [%]
CCn1c2ccc(C(=O)c3ccc(Br)cc3)cc2c2c[n+](CC)ccc21	> 100	> 100	> 100	56	> 100	> 100					
Cn1c2ccncc2c2cc(C(=O)c3ccccc3)ccc21					4.82						
CCn1c2ccncc2c2cc(C(=O)c3ccccc3)ccc21	23.2	11.8	8.63	8.36	4.96	9.09					
CC(C)n1c2ccncc2c2cc(C(=O)c3ccccc3)ccc21					6.46						
CCn1c2ccncc2c2cc(C(=O)c3ccc(OC)cc3)ccc21	20.5	17.8	70.2	3.85	6.39	2.09					
CCn1c2ccncc2c2cc(C(=O)c3cccc(OC)c3)ccc21	21.4	18.7	34.3	9.99	6.42	1.57					
CCn1c2ccncc2c2cc(C(=O)c3ccc(S(C)(=O)=O)cc3)ccc21	24.2	24.9	37.8	3.28	5.26	0.66	4.3	4.3	10.29	63.12	26.59
CCn1c2ccncc2c2cc(C(=O)c3ccc(Cl)cc3)ccc21	27.2	62.5	62.6	30.6	4.69	1.58					
CCn1c2ccncc2c2cc(C(=O)c3ccccc3Cl)ccc21	41.4	38.6	42.3	21	13.7	7.08					
CCn1c2ccncc2c2cc(C(=O)c3ccc(Br)cc3)ccc21	35.1	34	24.3	> 100	2.11	1.58					
CCn1c2ccncc2c2cc(C(=O)c3ccccc3F)ccc21	46.8	35.6	35.9	4.74	12.2	1.45					
CCn1c2ccncc2c2cc(C(=O)c3ccc([N+](=O)[O-])cc3)ccc21	29.1	> 100	59.2	3.21	16.8	3.68					
CCn1c2ccncc2c2cc(C(=O)c3ccc(N)cc3)ccc21	49.3	> 100	40.6	5.04	13.4	23.3					
CCn1c2ccc(C(=O)c3ccccc3)cc2c2c[n+](CC)ccc21	> 100	> 100	> 100	12	> 100	> 100					
